Test results from ChEMBL document CHEMBL2086304, “Synthesis and in vitro antimycobacterial and isocitrate lyase inhibition properties of novel 2-methoxy-2'-hydroxybenzanilides, their thioxo analogues and benzoxazoles” (Eur J Med Chem, 2012).
Converted amounts (≈) assume the structure as drawn.

Legend:
HepG2 = assay: Cytotoxicity against human HepG2 cells after 24 hrs by CellTiter-96 cell viability assay; type: functional, cell-based; details: HepG2, 24 h
In short: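 Hep G2 human hepatic cells (passage 12), 10,000 per well, grown 24 h at 37 °C, 5% CO2 in MEM with 1% glutamine, 10% FBS and 1% nonessential amino acids. Compounds in DMSO at eight increasing concentrations, quadruplicate, 24 h at 37 °C. Kit reagent added, 1.5 h at 37 °C, absorbance 490 nm. IC50 is the concentration reducing viability to 50% of control.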

Mycobacterium avium [1] = assay: Antimycobacterial activity against isoniazid resistance Mycobacterium avium 330/88 after 21 days by micromethod; type: functional; details: 330/88, 504 h
In short: (§1)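 Inocula: M. tuberculosis My 331/88 at 10^-3 dilution, M. avium My 330/88 at 10^-5, M. kansasii My 235/80 and clinical isolate 6509/96 at 10^-4. Compounds added in DMSO at 1000 down to 0.5 (twofold series). Read at 14 and 21 days, plus 7 days for M. kansasii. MIC taken as lowest concentration inhibiting growth.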

Mycobacterium kansasii [2] = assay: Antimycobacterial activity against isoniazid resistance Mycobacterium kansasii 225/80 after 14 days by micromethod; type: functional; details: 225/80, 336 h
Mycobacterium kansasii [3] = assay: Antimycobacterial activity against Mycobacterium kansasii 6509/96 clinical isolate after 21 days by micromethod; type: functional; details: 6509/96, 504 h; in short: as §1
Mycobacterium kansasii [4] = assay: Antimycobacterial activity against isoniazid resistance Mycobacterium kansasii 225/80 after 7 days by micromethod; type: functional; details: 225/80, 168 h
Mycobacterium kansasii [5] = assay: Antimycobacterial activity against Mycobacterium kansasii 6509/96 clinical isolate after 7 days by micromethod; type: functional; details: 6509/96, 168 h; in short: as §1
[6] = Selectivity index, ratio of IC50 for human HepG2 cells to MIC for Mycobacterium tuberculosis 331/88 after 14 days; type: functional
In short: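 Cytotoxicity in Hep G2 cells (passage 12), 10,000 cells/well, in MEM with 10% FBS, 1% glutamine and 1% nonessential amino acids. Cells preincubated 24 h, 37 °C, 5% CO2. Compounds in DMSO at eight concentrations in quadruplicate, 24 h. MTS-type reagent added for 1.5 h, A490 read, IC50 taken at 50% viability. SI = this IC50 over the 14-day M. tuberculosis MIC.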

Mycobacterium kansasii [7] = assay: Antimycobacterial activity against isoniazid resistance Mycobacterium kansasii 225/80 after 21 days by micromethod; type: functional; details: 225/80, 504 h
Mycobacterium avium [8] = assay: Antimycobacterial activity against isoniazid resistance Mycobacterium avium 330/88 after 14 days by micromethod; type: functional; details: 330/88, 336 h; in short: as §1
[9] = molecular target: T1, Isocitrate lyase (Mycobacterium tuberculosis) (UniProt P9WKK7); assay: Inhibition of Mycobacterium tuberculosis H37Rv isocitrate lyase expressed in Escherichia coli HB101 at 10 umol/L
T1 sequence (whole entry): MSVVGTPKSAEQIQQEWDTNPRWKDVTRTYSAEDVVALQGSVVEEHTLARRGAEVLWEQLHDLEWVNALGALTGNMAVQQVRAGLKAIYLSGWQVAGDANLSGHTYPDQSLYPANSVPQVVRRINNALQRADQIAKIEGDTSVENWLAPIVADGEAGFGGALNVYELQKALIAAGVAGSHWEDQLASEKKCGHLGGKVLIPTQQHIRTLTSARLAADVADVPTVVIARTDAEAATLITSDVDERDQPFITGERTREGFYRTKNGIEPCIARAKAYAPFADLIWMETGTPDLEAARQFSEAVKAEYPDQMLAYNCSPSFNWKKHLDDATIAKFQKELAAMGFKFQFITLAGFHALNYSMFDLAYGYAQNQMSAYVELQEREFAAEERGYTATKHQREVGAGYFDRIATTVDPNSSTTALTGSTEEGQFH
In short: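 Isocitrate lyase assayed per Dixon–Kornberg in 96-well format. Buffer: 50 mmol/L KH2PO4, 4 mmol/L MgCl2, 4 mmol/L phenylhydrazine, 12 mmol/L cysteine, pH 7.0. Glyoxylate phenylhydrazone read at 324 nm. Compounds added in DMSO, with DMSO-alone inhibition subtracted.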

[10] = test system: Mycobacterium tuberculosis; assay: Antimycobacterial activity against Mycobacterium tuberculosis 331/88 after 14 days by micromethod; type: functional; details: 331/88, 336 h; in short: as §1
[11] = test system: Mycobacterium tuberculosis; assay: Antimycobacterial activity against Mycobacterium tuberculosis 331/88 after 21 days by micromethod; type: functional; details: 331/88, 504 h; in short: as §1
Mycobacterium kansasii [12] = assay: Antimycobacterial activity against Mycobacterium kansasii 6509/96 clinical isolate after 14 days by micromethod; type: functional; details: 6509/96, 336 h; in short: as §1

Row | SMILES | IC50 (HepG2) [µM] | MIC (Mycobacterium avium [1]) [µM] | MIC (Mycobacterium kansasii [2]) [µM] | MIC (Mycobacterium kansasii [3]) [µM] | MIC (Mycobacterium kansasii [4]) [µM] | MIC (Mycobacterium kansasii [5]) [µM] | Selectivity Index [6] | MIC (Mycobacterium kansasii [7]) [µM] | MIC (Mycobacterium avium [8]) [µM] | inhibition [9] [%] | MIC [10] [µM] | MIC [11] [µM] | MIC (Mycobacterium kansasii [12]) [µM]
1 | COc1ccc(Cl)cc1C(=S)Nc1cc(Cl)ccc1O | 8.6 | 32 (≈ 10.5 µg/mL) | 8 (≈ 2.63 µg/mL) | 32 (≈ 10.5 µg/mL) | 8 (≈ 2.63 µg/mL) | 16 (≈ 5.25 µg/mL) | 0.54 | 16 (≈ 5.25 µg/mL) | 32 (≈ 10.5 µg/mL) | 0 | 16 (≈ 5.25 µg/mL) | 32 (≈ 10.5 µg/mL) | 32 (≈ 10.5 µg/mL)
2 | COc1cc(Cl)ccc1C(=S)Nc1cc(Cl)ccc1O | 8.49 | 32 (≈ 10.5 µg/mL) | 62.5 (≈ 20.5 µg/mL) | 125 (≈ 41 µg/mL) | 16 (≈ 5.25 µg/mL) | 32 (≈ 10.5 µg/mL) | 0.14 | 125 (≈ 41 µg/mL) | 32 (≈ 10.5 µg/mL) | 9 | 62.5 (≈ 20.5 µg/mL) | 62.5 (≈ 20.5 µg/mL) | 62.5 (≈ 20.5 µg/mL)
3 | COc1ccc(Cl)cc1C(=O)Nc1ccc(Cl)cc1O | 51.3 | 250 (≈ 78 µg/mL) | 32 (≈ 9.99 µg/mL) | 16 (≈ 4.99 µg/mL) | 16 (≈ 4.99 µg/mL) | 8 (≈ 2.5 µg/mL) | 12.83 | 62.5 (≈ 19.5 µg/mL) | 62.5 (≈ 19.5 µg/mL) | 10 | 4 (≈ 1.25 µg/mL) | 4 (≈ 1.25 µg/mL) | 16 (≈ 4.99 µg/mL)
4 | COc1ccc(Cl)cc1C(=O)Nc1ccc(Br)cc1O | 7.98 | 500 (≈ 178 µg/mL) | 500 (≈ 178 µg/mL) | 250 (≈ 89.2 µg/mL) | 500 (≈ 178 µg/mL) | 250 (≈ 89.2 µg/mL) | 2 | 500 (≈ 178 µg/mL) | 500 (≈ 178 µg/mL) | 0 | 4 (≈ 1.43 µg/mL) | 8 (≈ 2.85 µg/mL) | 250 (≈ 89.2 µg/mL)
5 | COc1ccc(Cl)cc1C(=S)Nc1cc(Br)ccc1O | 8.74 | 32 (≈ 11.9 µg/mL) | 16 (≈ 5.96 µg/mL) | 32 (≈ 11.9 µg/mL) | 8 (≈ 2.98 µg/mL) | 16 (≈ 5.96 µg/mL) | 0.55 | 16 (≈ 5.96 µg/mL) | 32 (≈ 11.9 µg/mL) | 8 | 16 (≈ 5.96 µg/mL) | 32 (≈ 11.9 µg/mL) | 16 (≈ 5.96 µg/mL)
6 | COc1ccc(Cl)cc1C(=S)Nc1cc(Cl)c(Cl)cc1O | 3.72 | 62.5 (≈ 22.7 µg/mL) | 62.5 (≈ 22.7 µg/mL) | 62.5 (≈ 22.7 µg/mL) | 32 (≈ 11.6 µg/mL) | 16 (≈ 5.8 µg/mL) | 0.23 | 62.5 (≈ 22.7 µg/mL) | 62.5 (≈ 22.7 µg/mL) | 9 | 16 (≈ 5.8 µg/mL) | 32 (≈ 11.6 µg/mL) | 32 (≈ 11.6 µg/mL)
7 | COc1cc(Cl)ccc1C(=O)Nc1ccc(Br)cc1O | 46.6 | 125 (≈ 44.6 µg/mL) | 125 (≈ 44.6 µg/mL) | 125 (≈ 44.6 µg/mL) | 125 (≈ 44.6 µg/mL) | 125 (≈ 44.6 µg/mL) | 0.37 | 125 (≈ 44.6 µg/mL) | 125 (≈ 44.6 µg/mL) | 0 | 125 (≈ 44.6 µg/mL) | 125 (≈ 44.6 µg/mL) | 125 (≈ 44.6 µg/mL)
8 | COc1ccc(Cl)cc1C(=S)Nc1ccc(Cl)cc1O | 4.45 | 62.5 (≈ 20.5 µg/mL) | 32 (≈ 10.5 µg/mL) | 32 (≈ 10.5 µg/mL) | 16 (≈ 5.25 µg/mL) | 32 (≈ 10.5 µg/mL) | 0.28 | 62.5 (≈ 20.5 µg/mL) | 32 (≈ 10.5 µg/mL) | 0 | 16 (≈ 5.25 µg/mL) | 32 (≈ 10.5 µg/mL) | 32 (≈ 10.5 µg/mL)
9 | COc1cc(Cl)ccc1C(=S)Nc1cc(C(F)(F)F)ccc1O | 5.74 | 62.5 (≈ 22.6 µg/mL) | 62.5 (≈ 22.6 µg/mL) | 125 (≈ 45.2 µg/mL) | 32 (≈ 11.6 µg/mL) | 32 (≈ 11.6 µg/mL) | 0.18 | 125 (≈ 45.2 µg/mL) | 32 (≈ 11.6 µg/mL) | 0 | 32 (≈ 11.6 µg/mL) | 62.5 (≈ 22.6 µg/mL) | 62.5 (≈ 22.6 µg/mL)
10 | COc1cc(Cl)ccc1C(=O)Nc1cc(C(F)(F)F)ccc1O | 25.4 | 250 (≈ 86.4 µg/mL) | 250 (≈ 86.4 µg/mL) | 250 (≈ 86.4 µg/mL) | 250 (≈ 86.4 µg/mL) | 250 (≈ 86.4 µg/mL) | 0.1 | 250 (≈ 86.4 µg/mL) | 250 (≈ 86.4 µg/mL) | 0 | 250 (≈ 86.4 µg/mL) | 250 (≈ 86.4 µg/mL) | 250 (≈ 86.4 µg/mL)
11 | COc1ccc(Cl)cc1C(=O)Nc1cc(Cl)c(Cl)cc1O | 2.98 | 125 (≈ 43.3 µg/mL) | 125 (≈ 43.3 µg/mL) | 125 (≈ 43.3 µg/mL) | 125 (≈ 43.3 µg/mL) | 125 (≈ 43.3 µg/mL) | 0.02 | 125 (≈ 43.3 µg/mL) | 125 (≈ 43.3 µg/mL) | 7 | 125 (≈ 43.3 µg/mL) | 125 (≈ 43.3 µg/mL) | 125 (≈ 43.3 µg/mL)
12 | COc1ccc(Cl)cc1C(=S)Nc1cc(C(F)(F)F)ccc1O | 5.86 | 62.5 (≈ 22.6 µg/mL) | 62.5 (≈ 22.6 µg/mL) | 32 (≈ 11.6 µg/mL) | 32 (≈ 11.6 µg/mL) | 16 (≈ 5.79 µg/mL) | 0.18 | 62.5 (≈ 22.6 µg/mL) | 62.5 (≈ 22.6 µg/mL) | 8 | 32 (≈ 11.6 µg/mL) | 32 (≈ 11.6 µg/mL) | 32 (≈ 11.6 µg/mL)
13 | COc1cc(Cl)ccc1C(=O)Nc1ccc(Cl)cc1O | 7.34 | 125 (≈ 39 µg/mL) | 62.5 (≈ 19.5 µg/mL) | 62.5 (≈ 19.5 µg/mL) | 62.5 (≈ 19.5 µg/mL) | 16 (≈ 4.99 µg/mL) | 0.92 | 125 (≈ 39 µg/mL) | 62.5 (≈ 19.5 µg/mL) | 4 | 8 (≈ 2.5 µg/mL) | 8 (≈ 2.5 µg/mL) | 62.5 (≈ 19.5 µg/mL)
